ChEMBL document CHEMBL2046403, “Biochemical and pharmacological evaluation of 4-hydroxychromen-2-ones bearing polar C-3 substituents as anticoagulants” (Eur J Med Chem, 2012)

Key:
[1] = system: Plasma; experiment: Anticoagulant activity in human plasma assessed as prothrombin time at 1 mg/ml; format: functional
Summary of the method: (§1)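 Frozen human plasma (blood type A+) was used. Compounds were prepared at 1 mg/mL in a vehicle of 96% EtOH, 0.9% NaCl, 20% glycerol and phosphate buffer pH 7. Prothrombin time was measured by Quick method and reported in seconds and as INR, with SD from at least three measurements.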

[2] = system: Plasma; experiment: Anticoagulant activity in Wistar albino rat plasma assessed as prothrombin time at 0.1 mg/kg, ip; format: functional; details: route intraperitoneal
Summary of the method: (§2)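 Adult Wistar rats (2.5 months, 220–250 g), three per compound and control, were given a single i.p. dose of 0.1 or 0.5 mg/kg in ethanol solution and sacrificed 24 h later. […] Plasma prothrombin time was measured by Quick method and reported in seconds and as INR, from at least three measurements.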

[3] = system: Plasma; experiment: Anticoagulant activity in Wistar albino rat plasma assessed as prothrombin time at 0.5 mg/kg, ip; format: functional; details: route intraperitoneal
Summary of the method: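 Adult Wistar rats (2.5 months, 220–250 g), three per compound and control, were given a single i.p. dose of 0.1 or 0.5 mg/kg in ethanol solution and sacrificed 24 h later. Plasma prothrombin time was measured by Quick method and reported in seconds and as INR, from at least three measurements.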

[4] = system: Plasma; experiment: Anticoagulant activity in Wistar albino rat plasma assessed as fibrinogen level; format: functional
Summary of the method: (§3)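 Adult albino Wistar rats (2.5 months old, 220–250 g), three per compound and control. […] Fibrin time and fibrinogen were determined on plasma. Fibrinogen was quantified by biuret method at 540 nm. At least three measurements, reported with standard deviation.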

[5] = system: Plasma; experiment: Anticoagulant activity in Wistar albino rat plasma assessed as fibrin time; format: functional; summary of the method: as §3
[6] = system: Rattus norvegicus; experiment: Hepatotoxicity in Wistar albino rat assessed as change in serum bilirubin level at 0.5 mg/kg, ip measured after 24 hrs; format: toxicity, organism-based; set-up: dose 0.5 mg/kg, route intraperitoneal; details: in vivo
[7] = system: Rattus norvegicus; experiment: Hepatotoxicity in Wistar albino rat assessed as change in serum AST level at 0.5 mg/kg, ip measured after 24 hrs; format: toxicity, organism-based; set-up: dose 0.5 mg/kg, route intraperitoneal; details: in vivo
[8] = system: Rattus norvegicus; experiment: Hepatotoxicity in Wistar albino rat assessed as change in serum ALT level at 0.5 mg/kg, ip measured after 24 hrs; format: toxicity, organism-based; set-up: dose 0.5 mg/kg, route intraperitoneal; details: in vivo
[9] = system: Rattus norvegicus; experiment: Hepatotoxicity in Wistar albino rat assessed as change in serum ALP level at 0.5 mg/kg, ip measured after 24 hrs; format: toxicity, organism-based; set-up: dose 0.5 mg/kg, route intraperitoneal; details: in vivo
[10] = system: Rattus norvegicus; experiment: Hepatotoxicity in Wistar albino rat assessed as change in serum gamma-GT level at 0.5 mg/kg, ip measured after 24 hrs; format: toxicity, organism-based; set-up: dose 0.5 mg/kg, route intraperitoneal; details: in vivo
[11] = system: Rattus norvegicus; experiment: Hepatotoxicity in Wistar albino rat assessed as change in serum iron level at 0.5 mg/kg, ip measured after 24 hrs; format: toxicity, organism-based; set-up: dose 0.5 mg/kg, route intraperitoneal; details: in vivo
[12] = system: Rattus norvegicus; experiment: Hepatotoxicity in Wistar albino rat assessed as change in serum protein level at 0.5 mg/kg, ip measured after 24 hrs; format: toxicity, organism-based; set-up: dose 0.5 mg/kg, route intraperitoneal; details: in vivo
[13] = system: Rattus norvegicus; experiment: Hepatotoxicity in Wistar albino rat assessed as change in serum albumin level at 0.5 mg/kg, ip measured after 24 hrs; format: toxicity, organism-based; set-up: dose 0.5 mg/kg, route intraperitoneal; details: in vivo
[14] = system: Plasma; experiment: Anticoagulant activity in human plasma assessed as international normalized ratio at 1 mg/ml; format: functional; summary of the method: as §1
[15] = system: Plasma; experiment: Anticoagulant activity in Wistar albino rat plasma assessed as international normalized ratio at 0.1 mg/kg, ip; format: functional; details: route intraperitoneal; summary of the method: as §2
[16] = system: Plasma; experiment: Anticoagulant activity in Wistar albino rat plasma assessed as international normalized ratio at 0.5 mg/kg, ip; format: functional; details: route intraperitoneal; summary of the method: as §2
[17] = system: Rattus norvegicus; experiment: Anticoagulant activity in Wistar rats in vivo assessed as prothrombin time

Compound `COC(=O)/C(C(C)=O)=C(/C)c1c(O)c2ccccc2oc1=O` has a PT [1] of 19 s, a PT [2] of 9.3 s and a PT [3] of 9.8 s. For the same compound, the Activity [4] was 1.6 g/L, the Time [5] was 40.7 s and the Activity [6] was 1.7 µmol/L. For the same compound, the Activity [7] was 236.9 U/L, the Activity [8] was 65.5 U/L and the Activity [9] was 285 U/L. The Activity [10] was 2.8 U/L, the Activity [11] was 23.9 µmol/L and the Activity [12] was 66.4 g/L. For the same compound, the Activity [13] was 38.9 g/L, the Ratio [14] was 1.8 and the Ratio [15] was 0.92. It also gave a Ratio [16] of 0.94 and an IC50 [17] of 1.15 mM.

Work on `COC(=O)/C(C(=O)O)=C(\C)c1c(O)c2ccccc2oc1=O` yielded a PT [1] of 20 s, a PT [2] of 5.7 s and a PT [3] of 8.7 s. The Activity [4] was 3.2 g/L, the Time [5] was 19.4 s and the Activity [6] was 1.8 µmol/L. The Activity [7] was 218.4 U/L, the Activity [8] was 51.8 U/L and the Activity [9] was 215 U/L. For the same compound, the Activity [10] was 4.4 U/L, the Activity [11] was 19.4 µmol/L and the Activity [12] was 62.8 g/L. It also gave an Activity [13] of 35.8 g/L, a Ratio [14] of 1.9 and a Ratio [15] of 0.37. The Ratio [16] was 0.48 and the IC50 [17] was 3.16 mM.

`O=c1oc2ccccc2c(O)c1-c1csc(Nc2ccc([N+](=O)[O-])cc2)n1` was tested, and the PT [1] was 25 s, the PT [2] was 8.1 s and the PT [3] was 9.1 s. It also gave an Activity [4] of 1.8 g/L, a Time [5] of 33.7 s and an Activity [6] of 1.7 µmol/L. For the same compound, the Activity [7] was 264.4 U/L, the Activity [8] was 68.7 U/L and the Activity [9] was 204 U/L. The Activity [10] was 3.8 U/L, the Activity [11] was 14.8 µmol/L and the Activity [12] was 63 g/L. It also gave an Activity [13] of 37.2 g/L, a Ratio [14] of 2.44 and a Ratio [15] of 0.65. The Ratio [16] was 0.68 and the IC50 [17] was 2.34 mM.

Work on `Cc1ccccc1Nc1nc(-c2c(O)c3ccccc3oc2=O)cs1` yielded a PT [1] of 18.1 s, a PT [2] of 8.1 s and a PT [3] of 8.1 s. The Activity [4] was 2.1 g/L, the Time [5] was 28.7 s and the Activity [6] was 1.8 µmol/L. For the same compound, the Activity [7] was 263.4 U/L, the Activity [8] was 59.5 U/L and the Activity [9] was 318 U/L. The Activity [10] was 3.6 U/L, the Activity [11] was 29.2 µmol/L and the Activity [12] was 69.2 g/L. It also gave an Activity [13] of 36.3 g/L, a Ratio [14] of 1.7 and a Ratio [15] of 0.68. The Ratio [16] was 0.68 and the IC50 [17] was 5.37 mM.

Work on `O=C(O)CCCCNc1nc(-c2c(O)c3ccccc3oc2=O)cs1` yielded a PT [1] of 22 s, a PT [2] of 8 s and a PT [3] of 10 s. It also gave an Activity [4] of 2.5 g/L, a Time [5] of 23.9 s and an Activity [6] of 1.2 µmol/L. For the same compound, the Activity [7] was 231.5 U/L, the Activity [8] was 52.6 U/L and the Activity [9] was 246 U/L. The Activity [10] was 3.5 U/L, the Activity [11] was 27.4 µmol/L and the Activity [12] was 71.5 g/L. The Activity [13] was 35.4 g/L, the Ratio [14] was 2.1 and the Ratio [15] was 0.64. The Ratio [16] was 0.67 and the IC50 [17] was 0.933 mM.

`CC(=O)C(C(C)=O)=C(C)c1c(O)c2ccccc2oc1=O` gave a PT [1] of 17 s, a PT [2] of 8.6 s and a PT [3] of 9.6 s. The Activity [4] was 2.47 g/L, the Time [5] was 24.6 s and the Activity [6] was 1.5 µmol/L. For the same compound, the Activity [7] was 201.4 U/L, the Activity [8] was 56.4 U/L and the Activity [9] was 223 U/L. It also gave an Activity [10] of 4.4 U/L, an Activity [11] of 32.4 µmol/L and an Activity [12] of 66.5 g/L. It also gave an Activity [13] of 40.6 g/L, a Ratio [14] of 1.55 and a Ratio [15] of 0.69. The Ratio [16] was 0.72 and the IC50 [17] was 1.38 mM.

`COC(=O)/C=C(/C)c1c(O)c2ccccc2oc1=O` was tested, and the PT [1] was 20 s, the PT [2] was 8 s and the PT [3] was 9 s. The Activity [4] was 1.8 g/L, the Time [5] was 35.2 s and the Activity [6] was 1.4 µmol/L. For the same compound, the Activity [7] was 154.3 U/L, the Activity [8] was 57.2 U/L and the Activity [9] was 333 U/L. The Activity [10] was 3 U/L, the Activity [11] was 54.2 µmol/L and the Activity [12] was 65.2 g/L. For the same compound, the Activity [13] was 39 g/L, the Ratio [14] was 1.9 and the Ratio [15] was 0.64. For the same compound, the Ratio [16] was 0.67 and the IC50 [17] was 2.75 mM.

`O=c1oc2ccccc2c(O)c1-c1csc(Nc2cccc3ccccc23)n1` was tested, and the PT [1] was 27.5 s, the PT [2] was 9.2 s and the PT [3] was 9.7 s. It also gave an Activity [4] of 1.9 g/L, a Time [5] of 33.2 s and an Activity [6] of 2 µmol/L. It also gave an Activity [7] of 345.3 U/L, an Activity [8] of 85 U/L and an Activity [9] of 210 U/L. It also gave an Activity [10] of 4.3 U/L, an Activity [11] of 24.6 µmol/L and an Activity [12] of 72.8 g/L. It also gave an Activity [13] of 41.3 g/L, a Ratio [14] of 2.7 and a Ratio [15] of 0.94. It also gave a Ratio [16] of 0.94 and an IC50 [17] of 0.589 mM.

With `CC(=O)c1c(O)c2ccccc2oc1=O` the PT [1] was 14 s, the PT [2] was 9.1 s and the PT [3] was 9.5 s. The Activity [4] was 2.5 g/L, the Time [5] was 44.9 s and the Activity [6] was 1.7 µmol/L. The Activity [7] was 160.5 U/L, the Activity [8] was 34.8 U/L and the Activity [9] was 200 U/L. For the same compound, the Activity [10] was 3.8 U/L, the Activity [11] was 26.1 µmol/L and the Activity [12] was 63.8 g/L. For the same compound, the Activity [13] was 31.9 g/L, the Ratio [14] was 1.25 and the Ratio [15] was 0.9. It also gave a Ratio [16] of 0.9 and an IC50 [17] of 1.7 mM.

In the case of `CCN(CC)c1nc(-c2c(O)c3ccccc3oc2=O)cs1`, the PT [1] is reported as 18.5 s, the PT [2] is reported as 8 s and the PT [3] is reported as 10 s. For the same compound, the Activity [4] was 1.4 g/L, the Time [5] was 44.9 s and the Activity [6] was 2 µmol/L. It also gave an Activity [7] of 254.8 U/L, an Activity [8] of 64.7 U/L and an Activity [9] of 192 U/L. It also gave an Activity [10] of 4.4 U/L, an Activity [11] of 25 µmol/L and an Activity [12] of 63.2 g/L. It also gave an Activity [13] of 36.7 g/L, a Ratio [14] of 1.75 and a Ratio [15] of 0.64. It also gave a Ratio [16] of 0.67 and an IC50 [17] of 0.933 mM.
